ChEMBL document CHEMBL4689842, “EUbOPEN Chemogenomics Library wave 1” (2021)

Assays:
Assay type in all cases: toxicity, cell-based
Fibroblast = experiment: Incucyte cell viability with human fibroblast; conditions: 10 µM, compound concentration 10 uM; further: filed as whole numbers so only -1 and 0 and 1 occur
HEK-293T [1] = experiment: Multiplex assay against HEK293T; conditions: human;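 on Population Tubulin-Different-Phenotype (%): share of the cells with healthy nuclei that show this phenotype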
Procedure, shortened: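 At seeding, live cells were stained with Hoechst33342, BioTracker Green Microtubule Cytoskeleton Dye, MitoTracker Red and Annexin V Alexa Fluor 680. After compound addition they were imaged on a CQ1 microscope at 37°C and 5% CO2, and CellPathfinder machine-learning gating sorted them into Hoechst high-intensity objects or normal cells, with normal cells further split into healthy, pyknosed or fragmented nuclei and pyknosed cells into mitotic or apoptotic. Tubulin, mitochondrial-mass and membrane-permeability phenotypes are given as per cents of cells with healthy nuclei.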

HEK-293T [2] = experiment: Incucyte cell viability with HEK293T; conditions: human, 10 µM, compound concentration 10 uM; further: filed as whole numbers so only -1 and 0 and 1 occur
[3] = 6 h, replicate number 1, timepoint 6 hours
[4] = 12 h, replicate number 1, timepoint 12 hours
[5] = 18 h, replicate number 1, timepoint 18 hours
[6] = 24 h, replicate number 1, timepoint 24 hours
[7] = 12 h, 1 µM, compound concentration 1 uM, replicate 1
[8] = 12 h, 1 µM, compound concentration 1 uM, replicate 2
[9] = 12 h, 10 µM, compound concentration 10 uM, replicate 1
[10] = 12 h, 10 µM, compound concentration 10 uM, replicate 2
[11] = 24 h, 1 µM, compound concentration 1 uM, replicate 1
[12] = 24 h, 1 µM, compound concentration 1 uM, replicate 2
[13] = 24 h, 10 µM, compound concentration 10 uM, replicate 1
[14] = 24 h, 10 µM, compound concentration 10 uM, replicate 2

## Cl.Cn1c2c(c3ccc(Cl)c(Cl)c31)C(C#N)C1(CCNCC1)NC2=O (stereo not given)
Fibroblast; [3]
  Growth Rate: 0
Fibroblast; [4]
  Growth Rate: 0
Fibroblast; [5]
  Growth Rate: 0
Fibroblast; [6]
  Growth Rate: 0
HEK-293T [1]; [7]
  Population Apoptotic (%): 17%
  Population Fragmented Nuclei (%): 13%
  Population Healthy Nuclei (%): 66%
  Population Hoechst High Intensity Objects (%): 10%
  Population Membrane Permeable-Phenotype (%): 8%
  Population Mitochondria Different-Phenotype (%): 6%
  Population Mitotic Cells (%): 82%
  Population Normal (%): 89%
  Population Pyknosed Nuclei (%): 19%
  Population Tubulin-Different-Phenotype (%): 10%
  Total Cell Count: 650
HEK-293T [1]; [8]
  Population Apoptotic (%): 2%
  Population Fragmented Nuclei (%): 6%
  Population Healthy Nuclei (%): 87%
  Population Hoechst High Intensity Objects (%): 3%
  Population Membrane Permeable-Phenotype (%): 3%
  Population Mitochondria Different-Phenotype (%): 7%
  Population Mitotic Cells (%): 97%
  Population Normal (%): 96%
  Population Pyknosed Nuclei (%): 5%
  Total Cell Count: 1592
HEK-293T [1]; [9]
  Population Apoptotic (%): 24%
  Population Fragmented Nuclei (%): 16%
  Population Healthy Nuclei (%): 30%
  Population Hoechst High Intensity Objects (%): 20%
  Population Membrane Permeable-Phenotype (%): 23%
  Population Mitochondria Different-Phenotype (%): 14%
  Population Mitotic Cells (%): 75%
  Population Normal (%): 79%
  Population Pyknosed Nuclei (%): 52%
  Population Tubulin-Different-Phenotype (%): 76%
  Total Cell Count: 698
HEK-293T [1]; [10]
  Population Apoptotic (%): 17%
  Population Fragmented Nuclei (%): 3%
  Population Healthy Nuclei (%): 74%
  Population Hoechst High Intensity Objects (%): 4%
  Population Membrane Permeable-Phenotype (%): 24%
  Population Mitochondria Different-Phenotype (%): 25%
  Population Mitotic Cells (%): 82%
  Population Normal (%): 95%
  Population Pyknosed Nuclei (%): 22%
  Population Tubulin-Different-Phenotype (%): 95%
  Total Cell Count: 983
HEK-293T [1]; [11]
  Population Apoptotic (%): 16%
  Population Fragmented Nuclei (%): 11%
  Population Healthy Nuclei (%): 77%
  Population Hoechst High Intensity Objects (%): 7%
  Population Membrane Permeable-Phenotype (%): 17%
  Population Mitochondria Different-Phenotype (%): 5%
  Population Mitotic Cells (%): 83%
  Population Normal (%): 92%
  Population Pyknosed Nuclei (%): 10%
  Population Tubulin-Different-Phenotype (%): 17%
  Total Cell Count: 747
HEK-293T [1]; [12]
  Population Apoptotic (%): 5%
  Population Fragmented Nuclei (%): 24%
  Population Healthy Nuclei (%): 72%
  Population Hoechst High Intensity Objects (%): 3%
  Population Membrane Permeable-Phenotype (%): 7%
  Population Mitochondria Different-Phenotype (%): 1%
  Population Mitotic Cells (%): 94%
  Population Normal (%): 96%
  Population Pyknosed Nuclei (%): 2%
  Population Tubulin-Different-Phenotype (%): 11%
  Total Cell Count: 2758
HEK-293T [1]; [13]
  Population Apoptotic (%): 25%
  Population Fragmented Nuclei (%): 19%
  Population Healthy Nuclei (%): 32%
  Population Hoechst High Intensity Objects (%): 19%
  Population Membrane Permeable-Phenotype (%): 16%
  Population Mitochondria Different-Phenotype (%): 22%
  Population Mitotic Cells (%): 74%
  Population Normal (%): 80%
  Population Pyknosed Nuclei (%): 47%
  Population Tubulin-Different-Phenotype (%): 86%
  Total Cell Count: 669
HEK-293T [1]; [14]
  Population Apoptotic (%): 12%
  Population Fragmented Nuclei (%): 5%
  Population Healthy Nuclei (%): 81%
  Population Hoechst High Intensity Objects (%): 9%
  Population Membrane Permeable-Phenotype (%): 13%
  Population Mitochondria Different-Phenotype (%): 25%
  Population Mitotic Cells (%): 87%
  Population Normal (%): 91%
  Population Pyknosed Nuclei (%): 13%
  Population Tubulin-Different-Phenotype (%): 94%
  Total Cell Count: 1033
HEK-293T [2]; [3]
  Growth Rate: 0
HEK-293T [2]; [4]
  Growth Rate: 0
HEK-293T [2]; [5]
  Growth Rate: 0
HEK-293T [2]; [6]
  Growth Rate: 0
